Results on eight compounds are retold here after publication PMC4277744 (European journal of medicinal chemistry, 2014).

Where two headings read alike, the source gives them in different places.

Data set [1] is described as follows: Stability of ninhydrin adduct in aqueous buffer monitored by 1H NMR. The class given is physicochemical. The following applies: after one hour, pH 8, D2O, 10 mM phosphate buffer.
For data set [2] the following is noted: cited from earlier work.
Data set [3] relates to HeLa cell. Description: HeLa cell viability assay. The following applies: after 48 h.
The target of data set [4] is T1, catalytic domain of KDM4A (Homo sapiens, UniProt O75164).
T1 sequence (O75164 142-308 limits assumed): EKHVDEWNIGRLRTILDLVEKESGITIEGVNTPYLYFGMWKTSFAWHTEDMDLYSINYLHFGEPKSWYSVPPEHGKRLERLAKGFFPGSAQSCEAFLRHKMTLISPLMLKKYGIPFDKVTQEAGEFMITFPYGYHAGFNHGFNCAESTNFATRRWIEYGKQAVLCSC
Briefly: Fluorescence-based. The class given is biochemical. The following applies: FluoZin-3 dye measures unbound zinc; ebselen positive control.

Data set [5] has as its target CH1 domain of p300 (Homo sapiens, UniProt Q09472). Briefly: Fluorescence-based assay for release of Zn. The class given is biochemical. To be noted: high basal levels of Zn(II), poorer resolution.
In data set [6] the target is HIF-1α (785-826)/p300 CH1 domain (323-423) (Homo sapiens, UniProt Q09472). Briefly: ELISA competition assay for disrupting HIF-1α/p300 binding. To be noted: read-out: IC50, HIF-1α/p300 interaction, 1% DMSO. The method, boiled down:
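Assay wells held 1% DMSO. Each determination ran in triplicate and is reported with ±SD.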
A general note: In an ELISA, binding on a coated surface is turned into a signal by an enzyme label.

In data set [7] the test system is HeLa cell.
Data set [8] deals with p300 CH1 (Homo sapiens) (UniProt Q09472). To be noted: cited from earlier work.
Chain of p300 CH1 (Homo sapiens) (Q09472 331-417): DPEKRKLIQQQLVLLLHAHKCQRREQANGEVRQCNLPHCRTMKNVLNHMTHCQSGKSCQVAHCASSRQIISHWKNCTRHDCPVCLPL

Chain of CH1 domain of p300 (Q09472 331-417 limits assumed): as the sequence (Q09472 331-417) above
Chain of HIF-1α C-TAD (Q16665 783-826): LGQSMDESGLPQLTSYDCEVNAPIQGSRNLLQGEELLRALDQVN
Chain of HIF-1α (785-826)/p300 CH1 domain (323-423) (Q09472 323-423): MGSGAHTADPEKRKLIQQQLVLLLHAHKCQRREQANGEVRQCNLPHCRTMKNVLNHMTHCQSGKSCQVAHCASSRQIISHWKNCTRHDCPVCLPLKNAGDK

As to `O=C(NC1(O)C(=O)c2ccccc2C1=O)c1ccccn1` [compound 5, N-(2-Hydroxy-1,3-dioxo-2,3-dihydro-1H-inden-2-yl)picolinamide], the “hydrolysis to picolinamide and ninhydrin 23” value in data set [1] is given as 80%.
Consider `O=C1c2ccccc2C(=O)c2ccccc21` [compound 7, anthraquinone], for which the “half wave potential (E1/2)” value in data set [2] is recorded as -1.26 V.
Turning to `O=C1C=CC(=O)c2ccccc21` [compound 8, naphthoquinone], the “cytotoxicity in HeLa cell viability assay” value (shortened to “cytotoxicity”) in data set [3] is given as “significant dose-dependent cytotoxicity”. For the same compound, the “Zn(II) ion ejection from KDM4A” value in data set [4] is recorded as “caused Zn(II) ion loss”. Moreover, in data set [5], the “Zn(II) ion release from CH1 domain of p300” value is “dose- and time-dependent increases in fluorescence”. For the same compound, the “half wave potential (E1/2)” value in data set [2] is reported as -1.03 V.
With `c1ccc(SSc2ccccn2)nc1` [compound 13, Dipyridyldisulfide], the IC50 in data set [6] is approximately 100 µM.
For `O=C(NC1(O)C(=O)c2ccccc2C1=O)c1cccnc1` [compound 16, N-(2-Hydroxy-1,3-dioxo-2,3-dihydro-1H-inden-2-yl)nicotinamide], the “Zn(II) ion ejection from KDM4A” value in data set [4] was “caused Zn(II) ion loss”.
Take `O=C(NN1C(=O)c2ccccc2C1=O)c1ccccc1` [compound 21, N-(1,3-Dioxoisoindolin-2-yl)benzamide]: the “cytotoxicity” value in data set [7] was “not cytotoxic”.
`O=C1c2ccccc2C(=O)C1(O)O` [compound 23, ninhydrin]: the “cytotoxicity” value in data set [7] is given as “significant dose-dependent cytotoxicity”. The “Zn(II) ion ejection from KDM4A” value in data set [4] was “caused Zn(II) ion loss”. Further, in data set [5], the “Zn(II) ion release from CH1 domain of p300” value was “dose- and time-dependent increases in fluorescence”.
The Kd is the concentration at which binding is half-saturated. For HIF-1α C-TAD (from UniProt Q16665), the Kd in data set [8] is 7 nM.
